Source: ChEMBL document CHEMBL1125286, “Zatosetron, a potent, selective, and long-acting 5HT3 receptor antagonist: synthesis and structure-activity relationships” (J Med Chem, 1992)

Key:
[1] = molecular target: T1, Serotonin 3 (5-HT3) receptor (Rattus norvegicus) (UniProt P35563+Q9JJ16); assay: 5-hydroxytryptamine 3 receptor antagonistic activity measured by inhibition of 5-HT-induced bradycardia (iv administration 10 ug/kg dose in urethane-anesthetized rats); type: functional, organism-based
Outline: (§1)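 Urethane-anesthetized rats. First 5HT challenge 30 μg/kg iv gives a transient bradycardia. Once heart rate is back at steady state (≤5 min), test compound or saline goes in via the femoral vein. 5HT 30 μg/kg iv is repeated 15 min later. % inhibition is the difference between first and second bradycardia at peak, each animal its own control. Means ± SEM, groups of 3–16 rats.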

[2] = molecular target: T1, Serotonin 3 (5-HT3) receptor (Rattus norvegicus); assay: 5-hydroxytryptamine 3 receptor antagonistic activity was measured by the inhibition of 5H+ T-induced bradycardia after iv administration of 1000 ug/kg dose in urethane-anesthetized rats; type: functional, organism-based; outline: as §1
[3] = molecular target: T1, Serotonin 3 (5-HT3) receptor (Rattus norvegicus); assay: 5-hydroxytryptamine 3 receptor antagonistic activity as inhibition of 5-HT-induced bradycardia after iv administration of 100 ug/kg dose in urethane-anesthetized rats; type: functional, organism-based; outline: as §1
[4] = molecular target: T1, Serotonin 3 (5-HT3) receptor (Rattus norvegicus); assay: 5-hydroxytryptamine 3 receptor antagonistic activity was measured by the inhibition of 5H+ T-induced bradycardia after iv administration of 3 ug/kg dose in urethane-anesthetized rats; type: functional, organism-based
Outline: (§2)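 Urethane-anesthetized rats; antagonist or saline given iv via femoral vein after heart rate settled (≤5 min) from an initial 5HT challenge (30 µg/kg iv). 5HT was given again 15 min later. Peak bradycardia measured, each rat its own control; % inhibition = difference between first and second responses. Groups of 3–16 rats, means ± SEM.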

[5] = molecular target: T1, Serotonin 3 (5-HT3) receptor (Rattus norvegicus); assay: Compound was tested for the inhibition of 5-HT-induced bradycardia after intravenous administration of 30 ug/kg dose in urethane-anesthetized rats; type: functional, organism-based; outline: as §1
[6] = molecular target: T1, Serotonin 3 (5-HT3) receptor (Rattus norvegicus); assay: 5-hydroxytryptamine 3 receptor antagonistic activity was measured by the inhibition of 5H+ T-induced bradycardia after po administration of 300 ug/kg dose in urethane-anesthetized rats; type: functional, organism-based
Outline: (§3)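 Fasted rats dosed by gavage (5 mL/kg) with compound or distilled-water vehicle. Urethane anesthesia and surgical preparation 15–20 min before challenge. 5HT 0.03 mg/kg iv given 1 h after dosing. Peak bradycardia is compared with vehicle-treated controls. Means ± SEM, groups of 3–11 rats.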

[7] = molecular target: T1, Serotonin 3 (5-HT3) receptor (Rattus norvegicus); assay: Compound was tested for the inhibition of 5-HT-induced bradycardia after peroral administration of 1 mg/kg at 1 hour in urethane-anesthetized rats; type: functional, organism-based; parameters: dose 1 mg/kg; details: at 1 mg/kg
Outline: (§4)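 Duration study: antagonist or vehicle gavaged to conscious fasted rats (5 mL/kg). Rats were urethane-anesthetized and surgically prepared, then challenged with 5HT 0.03 mg/kg iv at the stated time after dosing. Vehicle-treated rats served as controls. Peak inhibition of bradycardia recorded in groups of 3–11, means ± SEM.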

[8] = molecular target: T1, Serotonin 3 (5-HT3) receptor (Rattus norvegicus); assay: 5-hydroxytryptamine 3 receptor antagonistic activity was measured by the inhibition of 5H+ T-induced bradycardia after po administration of 30 ug/kg dose in urethane-anesthetized rats; type: functional, organism-based; outline: as §3
[9] = molecular target: T1, Serotonin 3 (5-HT3) receptor (Rattus norvegicus); assay: Compound was tested for the inhibition of 5-HT-induced bradycardia after peroral administration of 1 mg/kg at 3 hours in urethane-anesthetized rats; type: functional, organism-based; parameters: dose 1 mg/kg; details: at 1 mg/kg; outline: as §4
[10] = molecular target: T1, Serotonin 3 (5-HT3) receptor (Rattus norvegicus); assay: Compound was tested for the inhibition of 5-HT-induced bradycardia after peroral administration of 1 mg/kg at 0.5 hours in urethane-anesthetized rats; type: functional, organism-based; parameters: dose 1 mg/kg; details: at 1 mg/kg; outline: as §4
[11] = molecular target: T1, Serotonin 3 (5-HT3) receptor (Rattus norvegicus); assay: 5-hydroxytryptamine 3 receptor antagonistic activity was measured by the inhibition of 5H+ T-induced bradycardia after po administration of 100 ug/kg dose in urethane-anesthetized rats; type: functional, organism-based; outline: as §3
[12] = molecular target: T1, Serotonin 3 (5-HT3) receptor (Rattus norvegicus); assay: 5-hydroxytryptamine 3 receptor antagonistic activity was measured by the inhibition of 5H+ T-induced bradycardia after po administration of 1000 ug/kg dose in urethane-anesthetized rats; type: functional, organism-based; outline: as §3
[13] = molecular target: T1, Serotonin 3 (5-HT3) receptor (Rattus norvegicus); assay: Compound was tested for the inhibition of 5-HT-induced bradycardia after peroral administration in urethane-anesthetized rats
[14] = molecular target: T1, Serotonin 3 (5-HT3) receptor (Rattus norvegicus); assay: Inhibition of 5-HT-induced bradycardia by 5-hydroxytryptamine 3+; type: functional
[15] = molecular target: T1, Serotonin 3 (5-HT3) receptor (Rattus norvegicus); assay: Compound was tested for the inhibition of 5-HT-induced bradycardia after peroral administration of 10 ug/kg dose in urethane-anesthetized rats; type: functional, organism-based
Outline: (§5)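 Fasted rats gavaged (5 mL/kg) with antagonist or vehicle (distilled water). Urethane anesthesia and surgical preparation followed, 15–20 min before 5HT challenge. 5HT 30 µg/kg iv given 1 h after dosing, with vehicle-treated rats as controls. Peak % inhibition of bradycardia in groups of 3–11, means ± SEM.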

[16] = molecular target: T1, Serotonin 3 (5-HT3) receptor (Rattus norvegicus); assay: Compound was tested for the inhibition of 5-HT-induced bradycardia after peroral administration of 0.03 mg/kg dose in urethane-anesthetized rats at 3 hour; type: functional, organism-based; parameters: dose 0.03 mg/kg; outline: as §4
[17] = molecular target: T1, Serotonin 3 (5-HT3) receptor (Rattus norvegicus); assay: Compound was tested for the inhibition of 5-HT-induced bradycardia after intravenous administration of 0.3 ug/kg dose in urethane-anesthetized rats; type: functional, organism-based; outline: as §2
[18] = molecular target: T1, Serotonin 3 (5-HT3) receptor (Rattus norvegicus); assay: Compound was tested for the inhibition of 5-HT-induced bradycardia after peroral administration of 0.03 mg/kg dose in urethane-anesthetized rats at 0.05 hour; type: functional, organism-based; parameters: dose 0.03 mg/kg; details: in the assay text read “0.5 hour” for “0.05 hour”; outline: as §4
[19] = molecular target: T1, Serotonin 3 (5-HT3) receptor (Rattus norvegicus); assay: Compound was tested for the inhibition of 5-HT-induced bradycardia after intravenous administration of 1 ug/kg dose in urethane-anesthetized rats; type: functional, organism-based; outline: as §2
[20] = molecular target: T1, Serotonin 3 (5-HT3) receptor (Rattus norvegicus); assay: Compound was tested for the inhibition of 5-HT-induced bradycardia after peroral administration of 3 ug/kg dose in urethane-anesthetized rats; type: functional, organism-based; outline: as §5
[21] = molecular target: T1, Serotonin 3 (5-HT3) receptor (Rattus norvegicus); assay: Compound was tested for the inhibition of 5-HT-induced bradycardia after peroral administration of 0.03 mg/kg dose in urethane-anesthetized rats at 16 hour; type: functional, organism-based; parameters: dose 0.03 mg/kg; outline: as §4
[22] = molecular target: T1, Serotonin 3 (5-HT3) receptor (Rattus norvegicus); assay: Compound was tested for the inhibition of 5-HT-induced bradycardia after peroral administration of 0.03 mg/kg dose in urethane-anesthetized rats at 6 hour; type: functional, organism-based; parameters: dose 0.03 mg/kg; outline: as §4
[23] = test system: Serotonin 3 receptor (Cavia porcellus); assay: In vitro binding affinity was measured for 5-hydroxytryptamine 3 receptor in the guinea pig ileum.
[24] = molecular target: T1, Serotonin 3 (5-HT3) receptor (Rattus norvegicus); assay: Compound was tested for the inhibition of 5-HT-induced bradycardia after peroral administration of 0.03 mg/kg dose in urethane-anesthetized rats at 1 hour; type: functional, organism-based; parameters: dose 0.03 mg/kg; outline: as §4
[25] = molecular target: T1, Serotonin 3 (5-HT3) receptor (Rattus norvegicus); assay: Compound was tested for the inhibition of 5-HT-induced bradycardia after peroral administration of 30 ug/kg dose in urethane-anesthetized rats; type: functional, organism-based; outline: as §5
[26] = molecular target: T1, Serotonin 3 (5-HT3) receptor (Rattus norvegicus); assay: 5-HT3 receptor antagonistic activity was measured by the inhibition of 5-HT-induced bradycardia after iv administration of 1000 ug/kg dose in urethane-anesthetized rats; type: functional, organism-based; outline: as §1
[27] = molecular target: T1, Serotonin 3 (5-HT3) receptor (Rattus norvegicus); assay: 5-hydroxytryptamine 3 receptor antagonistic activity was measured by the inhibition of 5-HT-induced bradycardia after iv administration of 1000 ug/kg dose in urethane-anesthetized rats; type: functional, organism-based; outline: as §1

Q: CN1C2CCC1CC(NC(=O)c1ccc(Cl)c3c1OC(C)(C)C3)C2 (stereo not given) was tested. Which inhibition [1] did it give?
A: 1.9%

Q: How did the inhibition [2] turn out when CN1C2CCC1CC(OC(=O)c1ccccc1Oc1ccccc1)C2 (stereo not given) was run?
A: 54.5%

Q: With CN1[C@@H]2CC[C@H]1C[C@@H](OC(=O)c1cc(Cl)cc(Cl)c1)C2 as the compound, how does the inhibition [1] read?
A: 9.7%

Q: And the inhibition [3]?
A: 71.4%

Q: For CN1C2CCC1CC(NC(=O)c1cccc3c1OC(C)(C)C3)C2 (stereo not given), which inhibition [4] is on record?
A: 13.7%

Q: And the inhibition [1]?
A: 47.5%

Q: Which inhibition [5] does the source give for CC1Oc2c(C(=O)OC3CC4CCC(C3)N4C)cccc2C1C (stereo in doubt; 26) here?
A: 78.7%

Q: And the inhibition [4]?
A: 1.8%

Q: What about the inhibition [1] of the same compound?
A: 29.9%

Q: With CN1C2CCC1CC(NC(=O)c1ccc3c(c1)CC(C)(C)O3)C2 (stereo not given) as the compound, how does the inhibition [1] read?
A: 16.7%

Q: With Cc1nccn1CC1CCc2c(c3ccccc3n2C)C1=O (stereo not given) as the compound, how does the inhibition [6] read?
A: 55.1%

Q: And the inhibition [7]?
A: 73.4%

Q: And the inhibition [8]?
A: 0.3%

Q: What about the inhibition [9] of the same compound?
A: 6.5%

Q: And the inhibition [10]?
A: 74.3%

Q: And the inhibition [11]?
A: 18.2%

Q: What about the inhibition [12] of the same compound?
A: 73.4%

Q: And the ED50 [13]?
A: 316 µg/kg

Q: And the ED50 [14]?
A: 3.3 µg/kg

Q: For CN1[C@@H]2CC[C@H]1C[C@@H](NC(=O)c1cc(Cl)cc3c1OC(C)(C)C3)C2 (stereo in doubt), which inhibition [15] is on record?
A: 57.1%

Q: What about the inhibition [16] of the same compound?
A: 61.1%

Q: What about the inhibition [17] of the same compound?
A: 10.8%

Q: What about the inhibition [18] of the same compound?
A: 86.4%

Q: And the inhibition [19]?
A: 66.2%

Q: And the inhibition [20]?
A: 19.1%

Q: And the inhibition [4]?
A: 84.4%

Q: And the inhibition [21]?
A: 0%

Q: And the inhibition [22]?
A: 81.4%

Q: And the -Log KB [23]?
A: 8.78

Q: And the inhibition [24]?
A: 77.6%

Q: What about the inhibition [25] of the same compound?
A: 77.6%

Q: What about the ED50 [13] of the same compound?
A: 9.2 µg/kg

Q: And the ED50 [14]?
A: 0.9 µg/kg

Q: For CN1CCC(OC(=O)c2ccccc2)CC1, which inhibition [26] is on record?
A: 0%

Q: With CN1C2CCC1CC(OC(=O)c1ccccc1-c1ccccc1)C2 (stereo not given) as the compound, how does the inhibition [27] read?
A: 47.3%
